According to ChEMBL document CHEMBL2021777 (J Med Chem, 2012):

Assays:
Rattus norvegicus [1] = species on record: Rattus norvegicus; assay: Selectivity ratio of Ki for rat alpha3beta4 to Ki for rat alpha4beta2
Summary of the method: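 Ki values from [3H]epibatidine competition binding at heterologously expressed rat nAChR subtypes, using the PDSP protocol; selectivity taken as the α3β4/α4β2 Ki ratio.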

[2] = molecular target: Neuronal acetylcholine receptor; alpha4/beta2 (Homo sapiens, UniProt P17787+P43681); assay: Partial agonist activity at human high sensitive alpha4beta2 nAChR expressed in SH-EP1 cells assessed as 86Rb+ ion efflux by flip-plate technique relative to sazetidine-A; format: functional, cell-based
Summary of the method: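 86Rb+ ion flux in SH-EP1 cells stably transfected with separate human α4 and β2 subunit cDNAs, expressing a mixture of high- and low-sensitivity α4β2 nAChRs. Cells kept at low passage (1−26). Efficacy at the HS form extrapolated relative to a reference agonist defined as a 100% full agonist.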

Mus musculus = assay: Ex-vivo beta2* nAChR receptor occupancy in mouse brain at 10 mg/kg, ip administered 30 mins prior to testing; format: functional; settings: route intraperitoneal
Summary of the method: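 Mice dosed at 10 mg/kg, or water, by intraperitoneal injection 30 min before brain collection (the forced-swim time point); ex vivo β2*-nAChR occupancy measured in brain.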

[3] = molecular target: T1, 5-hydroxytryptamine receptor 1A (Homo sapiens) (UniProt P08908); assay: Displacement of [3H]8-OH-DPAT from 5-HT1A at 10 uM
T1 sequence (whole entry): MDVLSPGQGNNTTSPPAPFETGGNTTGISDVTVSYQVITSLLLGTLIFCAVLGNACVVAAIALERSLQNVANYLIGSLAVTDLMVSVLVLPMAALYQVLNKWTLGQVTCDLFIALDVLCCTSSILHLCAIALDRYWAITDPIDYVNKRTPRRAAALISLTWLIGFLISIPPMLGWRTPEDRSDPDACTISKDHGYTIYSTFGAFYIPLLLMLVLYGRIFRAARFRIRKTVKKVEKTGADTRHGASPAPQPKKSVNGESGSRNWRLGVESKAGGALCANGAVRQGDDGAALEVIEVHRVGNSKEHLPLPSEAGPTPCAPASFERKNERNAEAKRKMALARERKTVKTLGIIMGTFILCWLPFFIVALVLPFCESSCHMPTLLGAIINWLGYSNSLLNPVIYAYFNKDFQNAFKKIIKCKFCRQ

[4] = molecular target: 5-hydroxytryptamine receptor 2B (Homo sapiens) (UniProt P41595); assay: Displacement of [3H]LSD from 5-HT2B at 10 uM
Sequence of 5-hydroxytryptamine receptor 2B (Homo sapiens) (P41595 whole entry): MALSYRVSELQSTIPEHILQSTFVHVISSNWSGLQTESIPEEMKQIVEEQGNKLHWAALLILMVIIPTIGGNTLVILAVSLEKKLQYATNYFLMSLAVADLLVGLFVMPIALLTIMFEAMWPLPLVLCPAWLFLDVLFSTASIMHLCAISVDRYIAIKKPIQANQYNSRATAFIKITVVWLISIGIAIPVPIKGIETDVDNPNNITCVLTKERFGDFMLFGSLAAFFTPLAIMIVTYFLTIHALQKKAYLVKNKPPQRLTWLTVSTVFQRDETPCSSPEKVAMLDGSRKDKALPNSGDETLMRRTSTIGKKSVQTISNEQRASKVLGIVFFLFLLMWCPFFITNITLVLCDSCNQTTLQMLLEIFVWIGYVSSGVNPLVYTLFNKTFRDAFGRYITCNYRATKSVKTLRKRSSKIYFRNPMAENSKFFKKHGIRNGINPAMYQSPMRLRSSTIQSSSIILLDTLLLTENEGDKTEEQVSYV

[5] = molecular target: 5-hydroxytryptamine receptor 6 (Homo sapiens) (UniProt P50406); assay: Displacement of [3H]LSD from 5-HT6 at 10 uM
Sequence of 5-hydroxytryptamine receptor 6 (Homo sapiens) (P50406 whole entry): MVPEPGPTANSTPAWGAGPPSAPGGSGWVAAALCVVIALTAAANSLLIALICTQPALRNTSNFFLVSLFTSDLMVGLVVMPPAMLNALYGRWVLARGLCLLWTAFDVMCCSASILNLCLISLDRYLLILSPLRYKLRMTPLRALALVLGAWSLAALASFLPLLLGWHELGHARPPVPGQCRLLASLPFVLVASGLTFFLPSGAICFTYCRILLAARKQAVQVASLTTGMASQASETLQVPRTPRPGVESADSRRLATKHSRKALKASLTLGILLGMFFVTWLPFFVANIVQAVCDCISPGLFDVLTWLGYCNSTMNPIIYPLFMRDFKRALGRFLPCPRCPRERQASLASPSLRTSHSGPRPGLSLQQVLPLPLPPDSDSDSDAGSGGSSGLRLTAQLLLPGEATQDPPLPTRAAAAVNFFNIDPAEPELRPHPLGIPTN

[6] = molecular target: T2, Alpha-1A adrenergic receptor (Homo sapiens) (UniProt P35348); assay: Displacement of [3H]Prazosin from alpha1A adrenergic receptor at 10 uM
T2 sequence (whole entry): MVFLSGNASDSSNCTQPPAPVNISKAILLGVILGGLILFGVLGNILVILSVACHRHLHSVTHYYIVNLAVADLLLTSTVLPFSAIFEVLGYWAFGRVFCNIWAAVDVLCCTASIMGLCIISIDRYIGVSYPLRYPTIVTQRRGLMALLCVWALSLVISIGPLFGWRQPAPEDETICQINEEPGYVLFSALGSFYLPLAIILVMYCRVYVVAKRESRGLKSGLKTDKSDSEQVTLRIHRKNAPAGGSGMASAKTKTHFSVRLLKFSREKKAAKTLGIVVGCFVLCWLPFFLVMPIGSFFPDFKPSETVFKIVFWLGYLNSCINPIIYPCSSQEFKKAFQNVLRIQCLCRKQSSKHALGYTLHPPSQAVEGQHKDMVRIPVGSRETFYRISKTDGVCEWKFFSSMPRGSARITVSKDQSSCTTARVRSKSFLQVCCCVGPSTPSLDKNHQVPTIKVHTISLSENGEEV

[7] = molecular target: T3, Alpha-2B adrenergic receptor (Homo sapiens) (UniProt P18089); assay: Displacement of [3H]Clonidine from alpha2B adrenergic receptor at 10 uM
T3 sequence (whole entry): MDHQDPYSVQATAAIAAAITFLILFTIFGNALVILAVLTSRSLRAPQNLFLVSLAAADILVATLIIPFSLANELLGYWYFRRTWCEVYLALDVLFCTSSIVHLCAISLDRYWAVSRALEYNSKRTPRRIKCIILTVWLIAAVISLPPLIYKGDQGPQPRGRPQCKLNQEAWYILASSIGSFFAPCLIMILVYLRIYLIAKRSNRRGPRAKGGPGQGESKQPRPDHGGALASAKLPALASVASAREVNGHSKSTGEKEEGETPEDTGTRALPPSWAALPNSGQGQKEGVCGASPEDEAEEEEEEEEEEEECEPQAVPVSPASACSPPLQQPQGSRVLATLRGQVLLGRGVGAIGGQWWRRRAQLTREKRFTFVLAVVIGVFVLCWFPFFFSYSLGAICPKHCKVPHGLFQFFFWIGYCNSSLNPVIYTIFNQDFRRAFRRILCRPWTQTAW

[8] = molecular target: Beta-1 adrenergic receptor (Homo sapiens) (UniProt P08588); assay: Displacement of [125I]Iodopindolol from beta1 adrenergic receptor at 10 uM
Sequence of Beta-1 adrenergic receptor (Homo sapiens) (P08588 whole entry, looked up): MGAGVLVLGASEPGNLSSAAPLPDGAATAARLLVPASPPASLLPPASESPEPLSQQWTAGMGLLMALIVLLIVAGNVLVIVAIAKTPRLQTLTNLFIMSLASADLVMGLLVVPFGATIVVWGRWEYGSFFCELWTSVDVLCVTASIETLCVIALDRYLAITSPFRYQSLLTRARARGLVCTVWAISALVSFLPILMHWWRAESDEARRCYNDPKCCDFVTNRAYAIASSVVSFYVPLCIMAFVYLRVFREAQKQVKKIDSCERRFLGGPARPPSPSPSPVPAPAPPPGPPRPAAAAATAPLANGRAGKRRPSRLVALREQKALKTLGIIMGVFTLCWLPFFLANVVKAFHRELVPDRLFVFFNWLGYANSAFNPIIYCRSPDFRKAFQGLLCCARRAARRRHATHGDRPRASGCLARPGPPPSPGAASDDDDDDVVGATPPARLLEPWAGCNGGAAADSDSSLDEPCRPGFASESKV

[9] = molecular target: Beta-3 adrenergic receptor (Homo sapiens) (UniProt P13945); assay: Displacement of [125I]Iodopindolol from beta3 adrenergic receptor at 10 uM
Sequence of Beta-3 adrenergic receptor (Homo sapiens) (P13945 whole entry, looked up): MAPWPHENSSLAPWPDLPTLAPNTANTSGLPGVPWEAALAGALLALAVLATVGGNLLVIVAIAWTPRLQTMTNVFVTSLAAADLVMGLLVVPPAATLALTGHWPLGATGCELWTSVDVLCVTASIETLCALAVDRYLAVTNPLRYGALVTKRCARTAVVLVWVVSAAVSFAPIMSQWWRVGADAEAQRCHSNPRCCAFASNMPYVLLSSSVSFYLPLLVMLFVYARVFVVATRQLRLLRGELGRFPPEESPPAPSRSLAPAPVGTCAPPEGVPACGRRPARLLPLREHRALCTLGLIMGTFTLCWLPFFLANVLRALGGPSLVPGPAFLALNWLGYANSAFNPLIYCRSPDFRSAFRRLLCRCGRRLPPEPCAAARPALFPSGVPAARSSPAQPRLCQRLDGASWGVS

[10] = molecular target: T4, Muscarinic acetylcholine receptor M4 (Homo sapiens) (UniProt P08173); assay: Displacement of [3H]QNB from M4 receptor at 10 uM
T4 sequence (whole entry): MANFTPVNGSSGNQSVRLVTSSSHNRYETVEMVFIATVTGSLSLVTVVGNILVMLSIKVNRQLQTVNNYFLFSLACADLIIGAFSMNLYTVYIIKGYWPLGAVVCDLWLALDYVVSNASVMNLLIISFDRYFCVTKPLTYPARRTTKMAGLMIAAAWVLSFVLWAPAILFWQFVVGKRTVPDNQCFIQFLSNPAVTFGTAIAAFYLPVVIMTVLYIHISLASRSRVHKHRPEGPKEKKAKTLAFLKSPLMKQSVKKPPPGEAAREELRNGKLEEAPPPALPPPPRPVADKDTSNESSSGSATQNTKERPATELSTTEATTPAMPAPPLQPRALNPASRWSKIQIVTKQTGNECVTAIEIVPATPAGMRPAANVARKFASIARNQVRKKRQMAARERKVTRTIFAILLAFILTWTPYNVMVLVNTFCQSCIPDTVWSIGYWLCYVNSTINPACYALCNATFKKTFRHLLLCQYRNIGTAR

[11] = molecular target: Sodium-dependent dopamine transporter (Homo sapiens) (UniProt Q01959); assay: Displacement of [3H]WIN35428 from DAT at 10 uM
Sequence of Sodium-dependent dopamine transporter (Homo sapiens) (Q01959 whole entry): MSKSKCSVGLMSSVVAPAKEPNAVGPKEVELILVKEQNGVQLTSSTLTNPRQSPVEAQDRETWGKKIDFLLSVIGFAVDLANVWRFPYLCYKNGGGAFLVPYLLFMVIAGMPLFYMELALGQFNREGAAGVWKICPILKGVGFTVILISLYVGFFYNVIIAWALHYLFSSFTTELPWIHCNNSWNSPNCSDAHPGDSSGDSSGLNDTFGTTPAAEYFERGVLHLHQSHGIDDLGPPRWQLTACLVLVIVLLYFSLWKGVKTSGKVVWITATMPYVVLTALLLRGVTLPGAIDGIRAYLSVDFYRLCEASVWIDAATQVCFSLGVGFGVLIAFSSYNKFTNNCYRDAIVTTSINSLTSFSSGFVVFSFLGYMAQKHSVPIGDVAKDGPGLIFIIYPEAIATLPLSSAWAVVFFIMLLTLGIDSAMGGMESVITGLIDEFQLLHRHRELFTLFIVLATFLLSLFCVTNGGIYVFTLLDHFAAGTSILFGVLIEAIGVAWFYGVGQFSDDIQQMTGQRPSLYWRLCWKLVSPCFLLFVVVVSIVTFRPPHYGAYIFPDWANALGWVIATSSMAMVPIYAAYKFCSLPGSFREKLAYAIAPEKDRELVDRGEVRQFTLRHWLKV

[12] = Metabolic stability in mouse liver microsomes assessed as compound remaining at 1 uM after 1 hr; format: ADME, Microsome; settings: read-out: Stability
Summary of the method: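 Compound at 1 μM incubated for 1 h with human or mouse liver microsomes; percent of parent remaining unchanged.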

[13] = Inhibition of CYP1A up to 10 uM; format: ADME
Summary of the method: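 Percent inhibition of CYP isoforms (CYP1A, CYP2C9, CYP2C19, CYP2D6, CYP3A; CYP1A2 reported) with test compound at concentrations up to 10 μM.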

Rattus norvegicus [14] = species on record: Rattus norvegicus; assay: Displacement of radioligand from benzodiazepine receptor in rat brain; format: tissue-based; settings: concentration not given here

| Compound | Ratio Ki (Rattus norvegicus [1]) | Efficacy [2] [%] | Activity (Mus musculus) [%] | inhibition [3] [%] | inhibition [4] [%] | inhibition [5] [%] | inhibition [6] [%] | inhibition [7] [%] | inhibition [8] [%] | inhibition [9] [%] | inhibition [10] [%] | inhibition [11] [%] | remaining at 1 h, 1 µM [12] [%] | inhibition (INH) [13] | inhibition (Rattus norvegicus [14]) [%] |
| --- | --- | --- | --- | --- | --- | --- | --- | --- | --- | --- | --- | --- | --- | --- | --- |
| COCC[C@H]1C[C@@H]1c1cncc(OC[C@@H]2CCN2)c1 | > 100000 | 60 | 85 | -7.2 | 24.7 | 1.4 | -1.6 | 16.4 | 48.3 | 25.3 | 0.7 | 21.7 | 84 | <= 25% | 26.6 |
| OCC[C@H]1C[C@@H]1c1cncc(OC[C@@H]2CCN2)c1 | 65200 | 92 | 85 | -7.7 | 18.2 | -7.1 | -1.6 | 9.9 | 45.8 | 24.3 | -3.7 | 43.7 | 80 | <= 25% | 29.2 |
| CNC(=O)OCC[C@H]1C[C@@H]1c1cncc(OC[C@@H]2CCN2)c1 | > 100000 | 77 | 65 | 25 | 48.7 | -6.4 | 2.5 | 12.4 | 18.2 | 10.6 | 29.2 | 63 | 98 | <= 25% | 2 |
